In ChEMBL document CHEMBL1140923, “Discovery of imidazo[1,2-b]thiazole derivatives as novel SIRT1 activators” (J Med Chem, 2009):
Calls of active or inactive are those of the source. The calls are words filed in the database; no cut-off is given here.

How the values were obtained:
[1] = Oral bioavailability in Sprague-Dawley rat at 100 mg/kg; type: ADME, organism-based; details: in vivo
How it was run: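 Male Sprague-Dawley rats (250 g, 3 per dose group) received 100 mg/kg by oral gavage in 2% HPMC + 0.2% DOSS, or 10 mg/kg iv by tail vein in 10% ethanol/40% PEG/50% H2O. Blood was drawn at 0.033-24 h postdose for drug levels.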

[2] = molecular target: T1, Muscarinic acetylcholine receptor M1 (Homo sapiens, UniProt P11229); test: Inhibition of muscarinic M1 receptor
T1 sequence (P11229 whole entry): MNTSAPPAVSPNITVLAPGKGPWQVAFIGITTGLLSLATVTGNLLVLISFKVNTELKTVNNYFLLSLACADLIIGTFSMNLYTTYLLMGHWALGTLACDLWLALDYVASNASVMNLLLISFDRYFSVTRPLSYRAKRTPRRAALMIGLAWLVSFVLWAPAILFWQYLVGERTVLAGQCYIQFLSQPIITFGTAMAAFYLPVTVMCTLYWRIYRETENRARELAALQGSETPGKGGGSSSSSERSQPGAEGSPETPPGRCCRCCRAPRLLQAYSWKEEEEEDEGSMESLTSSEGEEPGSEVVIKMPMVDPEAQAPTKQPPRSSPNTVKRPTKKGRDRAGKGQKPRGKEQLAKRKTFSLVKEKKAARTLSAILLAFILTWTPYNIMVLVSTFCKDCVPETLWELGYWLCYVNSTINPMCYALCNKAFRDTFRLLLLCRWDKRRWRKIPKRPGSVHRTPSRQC

[3] = AUC in C57BL/6 mouse at 100 mg/kg, po or 10 mg/kg, iv; type: ADME, organism-based; details: plasma
How it was run: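 Male C57BL/6 mice (18-22 g; 3 per dose group per time point), given 100 mg/kg po as the hydrochloride salt in 2% HPMC + 0.2% DOSS, or 10 mg/kg iv by tail vein in 10% ethanol/40% polyethylene glycol/50% H2O. Plasma was taken at 5, 30, 120 and 360 min after dosing and drug levels were measured.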

[4] = molecular target: Sodium-dependent noradrenaline transporter (Homo sapiens, UniProt P23975); test: Inhibition of norepinephrine transporter
Mus musculus [5] = test: Antidiabetic activity in diet-induced obesity C57BL/6 mouse model assessed as reduction of fed blood glucose level at 100 mg/kg, po daily once relative to control
Cytochrome P450 2C9 = Cytochrome P450 2C9 (Homo sapiens, UniProt P11712); test: Inhibition of CYP2C9 at 25 uM; type: ADME
How it was run: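 Inhibition of CYP isozymes was tested up to a highest concentration of 25 µM.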

[6] = molecular target: T2, NAD-dependent protein deacetylase sirtuin-1 (Homo sapiens) (UniProt Q96EB6); test: Activation of human SIRT1 expressed in Escherichia coli BL21Start assessed as concentration required to increase 50% enzyme activity by mass spectrometry assay
T2 sequence (whole entry): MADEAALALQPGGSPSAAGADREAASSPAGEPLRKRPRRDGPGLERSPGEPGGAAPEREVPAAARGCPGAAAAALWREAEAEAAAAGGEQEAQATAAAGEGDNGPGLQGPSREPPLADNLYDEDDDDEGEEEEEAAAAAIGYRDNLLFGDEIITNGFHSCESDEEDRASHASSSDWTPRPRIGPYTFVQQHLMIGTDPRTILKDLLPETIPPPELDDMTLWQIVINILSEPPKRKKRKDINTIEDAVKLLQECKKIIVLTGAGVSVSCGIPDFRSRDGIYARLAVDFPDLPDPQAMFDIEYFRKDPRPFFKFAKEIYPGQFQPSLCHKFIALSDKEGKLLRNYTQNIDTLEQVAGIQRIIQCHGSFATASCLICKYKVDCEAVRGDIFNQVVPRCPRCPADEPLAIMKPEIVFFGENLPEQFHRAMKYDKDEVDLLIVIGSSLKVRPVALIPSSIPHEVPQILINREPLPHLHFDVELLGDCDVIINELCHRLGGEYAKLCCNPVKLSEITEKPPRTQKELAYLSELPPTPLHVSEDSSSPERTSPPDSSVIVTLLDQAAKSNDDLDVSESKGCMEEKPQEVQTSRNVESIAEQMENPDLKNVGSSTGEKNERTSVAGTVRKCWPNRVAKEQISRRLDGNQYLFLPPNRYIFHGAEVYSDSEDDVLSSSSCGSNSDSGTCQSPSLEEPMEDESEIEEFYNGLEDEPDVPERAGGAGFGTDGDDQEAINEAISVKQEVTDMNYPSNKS
How it was run: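 Truncated SIRT1 was expressed in E. coli BL21Start (DE3) and purified on Ni2+ chelate. Reaction: 10 nM enzyme, 0.5 µM biotinylated, fluorophore-tagged p53-derived 20-mer acetyl-lysine peptide and 120 µM NAD+, in 50 mM Tris-acetate pH 8 with NaCl, KCl, MgCl2, 5 mM DTT and 0.05% BSA; DMSO vehicle; 25 min at 25 °C. Stopped with formic acid/nicotinamide; acetylated versus deacetylated peptide read by mass spectrometry. EC1.5 is the concentration raising activity by 50%, the mean of three titration curves.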

Mus musculus [7] = test: Antidiabetic activity in diet-induced obesity C57BL/6 mouse model assessed as reduction of plasma insulin level at 100 mg/kg, po daily once after 10 weeks
Mus musculus [8] = test: Antidiabetic activity in diet-induced obesity C57BL/6 mouse model assessed as reduction of plasma insulin level at 100 mg/kg, po daily once after 10 weeks; type: functional, organism-based; set-up: dose 100 mg/kg
How it was run: (§1)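 Male C57BL/6 mice were fed a 60%-fat diet from 9 weeks of age until about 40 g, in groups of 6-10. They were dosed by oral gavage once daily in 2% HPMC + 0.2% DOSS, with 29 at 100 mg/kg and rosiglitazone at 5 mg/kg, alongside vehicle groups on lean and high-fat diet. Fed glucose was read at weeks 2, 4, 6, 8 and 10. Clinical chemistry and hematology were also measured. Analysis by ANOVA.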

Mus musculus [9] = test: Toxicity in diet-induced obesity C57BL/6 mouse model assessed as white blood count at 100 mg/kg, po daily once for 10 weeks; type: organism-based; set-up: dose 100 mg/kg, route oral; details: in vivo, 1680 h; how it was run: as §1
[10] = molecular target: T3, Alpha-2A adrenergic receptor (Homo sapiens, UniProt P08913); test: Inhibition of adrenergic alpha2A receptor
T3 sequence (P08913 whole entry): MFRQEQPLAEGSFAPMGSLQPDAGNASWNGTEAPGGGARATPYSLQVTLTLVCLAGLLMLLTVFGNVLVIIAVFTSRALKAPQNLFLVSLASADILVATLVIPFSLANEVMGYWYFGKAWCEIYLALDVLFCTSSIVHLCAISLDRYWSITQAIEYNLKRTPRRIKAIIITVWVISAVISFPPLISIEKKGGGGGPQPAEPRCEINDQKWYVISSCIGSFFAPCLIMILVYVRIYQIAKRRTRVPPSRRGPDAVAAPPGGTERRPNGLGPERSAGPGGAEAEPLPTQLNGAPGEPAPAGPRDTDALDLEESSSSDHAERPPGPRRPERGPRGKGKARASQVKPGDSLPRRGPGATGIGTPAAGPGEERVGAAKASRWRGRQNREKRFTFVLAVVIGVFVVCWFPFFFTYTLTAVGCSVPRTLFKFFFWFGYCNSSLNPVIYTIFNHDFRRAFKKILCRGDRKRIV

Chain of Cytochrome P450 2C9 (P11712 whole entry): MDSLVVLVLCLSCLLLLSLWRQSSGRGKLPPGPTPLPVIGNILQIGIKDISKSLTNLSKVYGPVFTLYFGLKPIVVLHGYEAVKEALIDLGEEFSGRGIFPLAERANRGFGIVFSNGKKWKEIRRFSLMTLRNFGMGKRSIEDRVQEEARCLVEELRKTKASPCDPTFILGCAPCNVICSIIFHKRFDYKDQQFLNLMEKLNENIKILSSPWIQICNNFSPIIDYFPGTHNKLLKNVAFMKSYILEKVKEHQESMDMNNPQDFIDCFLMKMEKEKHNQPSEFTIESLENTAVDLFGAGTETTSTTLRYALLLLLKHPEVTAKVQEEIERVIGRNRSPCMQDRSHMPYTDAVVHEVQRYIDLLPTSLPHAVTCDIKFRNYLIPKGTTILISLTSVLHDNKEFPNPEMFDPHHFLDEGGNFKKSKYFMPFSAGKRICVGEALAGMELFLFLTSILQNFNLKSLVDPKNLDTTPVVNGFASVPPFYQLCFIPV
Chain of Sodium-dependent noradrenaline transporter (P23975 whole entry): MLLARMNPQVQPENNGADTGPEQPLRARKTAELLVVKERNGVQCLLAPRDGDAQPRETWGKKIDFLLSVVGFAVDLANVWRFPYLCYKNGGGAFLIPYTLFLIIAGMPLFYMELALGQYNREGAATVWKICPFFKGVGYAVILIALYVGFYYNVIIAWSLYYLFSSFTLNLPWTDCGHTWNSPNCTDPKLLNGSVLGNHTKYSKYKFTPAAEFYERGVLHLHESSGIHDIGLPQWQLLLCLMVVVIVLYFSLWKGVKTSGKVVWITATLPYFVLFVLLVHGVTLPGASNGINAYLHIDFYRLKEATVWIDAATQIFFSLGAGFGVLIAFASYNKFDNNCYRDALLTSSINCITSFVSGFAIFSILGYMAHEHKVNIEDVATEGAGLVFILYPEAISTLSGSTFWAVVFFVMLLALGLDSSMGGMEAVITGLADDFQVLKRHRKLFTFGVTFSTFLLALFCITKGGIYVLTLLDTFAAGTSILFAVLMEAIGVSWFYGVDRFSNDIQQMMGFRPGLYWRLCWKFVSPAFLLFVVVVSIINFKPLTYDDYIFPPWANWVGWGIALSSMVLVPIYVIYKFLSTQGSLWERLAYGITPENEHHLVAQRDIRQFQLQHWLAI

## O=C(Nc1ccccc1-c1cn2c(CN3CCNCC3)csc2n1)c1cnc2ccccc2n1
[1]
  bioavailability: 25%
[2]
  IC50: 8020 nM
[3]
  AUC: 7900 ng·h/mL
[4]
  IC50: 2470 nM
Mus musculus [5]
  Activity: Active
Cytochrome P450 2C9
  Activity: Not Active
[6]
  Activity: 0.16 µM
Mus musculus [7]
  Activity: Active
Mus musculus [8]
  Activity: Active
Mus musculus [9]
  Activity: Active
[10]
  IC50: 2830 nM
